# Experimental data as given in ChEMBL document CHEMBL3297674, “Structure-activity relationships of 2'-modified-4'-selenoarabinofuranosyl-pyrimidines as anticancer agents” (Eur J Med Chem, 2014).
# Test system: K562
# Assay: Cytotoxicity against human K562 cells by SRB assay
# Type: functional, cell-based
# Conditions: not given
# Outline: (§1)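 Cytotoxicity measured in human cancer cell lines (colon HCT116, lung A549, stomach SNU638, breast T47D, prostate PC-3, leukemia K562) by sulforhodamine B protein staining.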
row,Compound,IC50
1,[N-]=[N+]=N[C@@H]1C(n2ccc(=O)[nH]c2=O)[Se][C@H](CO)[C@H]1O (stereo partly specified),> 100 µM
2,[N-]=[N+]=N[C@@H]1C(n2cc(Cl)c(=O)[nH]c2=O)[Se][C@H](CO)[C@H]1O (stereo partly specified),> 100 µM
3,[N-]=[N+]=N[C@@H]1C(n2cc(I)c(=O)[nH]c2=O)[Se][C@H](CO)[C@H]1O (stereo partly specified),> 100 µM
4,Cc1cn(C2[Se][C@H](CO)[C@@H](O)[C@@H]2F)c(=O)[nH]c1=O (stereo partly specified),76.3 µM
5,O=c1[nH]c(=O)n(C2[Se][C@H](CO)[C@@H](O)[C@@H]2F)cc1F (stereo partly specified),78.5 µM
6,O=c1[nH]c(=O)n(C2[Se][C@H](CO)[C@@H](O)[C@@H]2F)cc1Br (stereo partly specified),> 100 µM
7,O=c1[nH]c(=O)n(C2[Se][C@H](CO)[C@@H](O)[C@@H]2F)cc1I (stereo partly specified),> 100 µM
8,O=c1ccn(C2[Se][C@H](CO)[C@@H](O)[C@@H]2O)c(=O)[nH]1 (stereo partly specified),> 100 µM
9,Cc1cn(C2[Se][C@H](CO)[C@@H](O)[C@@H]2O)c(=O)[nH]c1=O (stereo partly specified),> 100 µM
10,O=c1[nH]c(=O)n(C2[Se][C@H](CO)[C@@H](O)[C@@H]2O)cc1F (stereo partly specified),> 100 µM
11,O=c1[nH]c(=O)n(C2[Se][C@H](CO)[C@@H](O)[C@@H]2O)cc1Cl (stereo partly specified),> 100 µM

# Test system: not listed separately
# Assay: Cytotoxicity against human SNU638 cells by SRB assay
# Type: functional, cell-based
# Conditions: SNU-638
# Outline: as §1
row,Compound,IC50
1,[N-]=[N+]=N[C@@H]1C(n2ccc(=O)[nH]c2=O)[Se][C@H](CO)[C@H]1O (stereo partly specified),> 100 µM
2,[N-]=[N+]=N[C@@H]1C(n2cc(Cl)c(=O)[nH]c2=O)[Se][C@H](CO)[C@H]1O (stereo partly specified),> 100 µM
3,[N-]=[N+]=N[C@@H]1C(n2cc(I)c(=O)[nH]c2=O)[Se][C@H](CO)[C@H]1O (stereo partly specified),> 100 µM
4,Cc1cn(C2[Se][C@H](CO)[C@@H](O)[C@@H]2F)c(=O)[nH]c1=O (stereo partly specified),77.2 µM
5,O=c1[nH]c(=O)n(C2[Se][C@H](CO)[C@@H](O)[C@@H]2F)cc1F (stereo partly specified),50.1 µM
6,O=c1[nH]c(=O)n(C2[Se][C@H](CO)[C@@H](O)[C@@H]2F)cc1Br (stereo partly specified),> 100 µM
7,O=c1[nH]c(=O)n(C2[Se][C@H](CO)[C@@H](O)[C@@H]2F)cc1I (stereo partly specified),> 100 µM
8,O=c1ccn(C2[Se][C@H](CO)[C@@H](O)[C@@H]2O)c(=O)[nH]1 (stereo partly specified),> 100 µM
9,Cc1cn(C2[Se][C@H](CO)[C@@H](O)[C@@H]2O)c(=O)[nH]c1=O (stereo partly specified),> 100 µM
10,O=c1[nH]c(=O)n(C2[Se][C@H](CO)[C@@H](O)[C@@H]2O)cc1F (stereo partly specified),60.1 µM
11,O=c1[nH]c(=O)n(C2[Se][C@H](CO)[C@@H](O)[C@@H]2O)cc1Cl (stereo partly specified),> 100 µM

# Test system: PC-3
# Assay: Cytotoxicity against human PC3 cells by SRB assay
# Type: functional, cell-based
# Conditions: not given
# Outline: as §1
row,Compound,IC50
1,[N-]=[N+]=N[C@@H]1C(n2ccc(=O)[nH]c2=O)[Se][C@H](CO)[C@H]1O (stereo partly specified),> 100 µM
2,[N-]=[N+]=N[C@@H]1C(n2cc(Cl)c(=O)[nH]c2=O)[Se][C@H](CO)[C@H]1O (stereo partly specified),> 100 µM
3,[N-]=[N+]=N[C@@H]1C(n2cc(I)c(=O)[nH]c2=O)[Se][C@H](CO)[C@H]1O (stereo partly specified),> 100 µM
4,Cc1cn(C2[Se][C@H](CO)[C@@H](O)[C@@H]2F)c(=O)[nH]c1=O (stereo partly specified),88 µM
5,O=c1[nH]c(=O)n(C2[Se][C@H](CO)[C@@H](O)[C@@H]2F)cc1F (stereo partly specified),43.1 µM
6,O=c1[nH]c(=O)n(C2[Se][C@H](CO)[C@@H](O)[C@@H]2F)cc1Br (stereo partly specified),> 100 µM
7,O=c1[nH]c(=O)n(C2[Se][C@H](CO)[C@@H](O)[C@@H]2F)cc1I (stereo partly specified),> 100 µM
8,O=c1ccn(C2[Se][C@H](CO)[C@@H](O)[C@@H]2O)c(=O)[nH]1 (stereo partly specified),> 100 µM
9,Cc1cn(C2[Se][C@H](CO)[C@@H](O)[C@@H]2O)c(=O)[nH]c1=O (stereo partly specified),> 100 µM
10,O=c1[nH]c(=O)n(C2[Se][C@H](CO)[C@@H](O)[C@@H]2O)cc1F (stereo partly specified),66.3 µM
11,O=c1[nH]c(=O)n(C2[Se][C@H](CO)[C@@H](O)[C@@H]2O)cc1Cl (stereo partly specified),> 100 µM

# Test system: T47D
# Assay: Cytotoxicity against human T47D cells by SRB assay
# Type: functional, cell-based
# Conditions: not given
# Outline: as §1
row,Compound,IC50
1,[N-]=[N+]=N[C@@H]1C(n2ccc(=O)[nH]c2=O)[Se][C@H](CO)[C@H]1O (stereo partly specified),> 100 µM
2,[N-]=[N+]=N[C@@H]1C(n2cc(Cl)c(=O)[nH]c2=O)[Se][C@H](CO)[C@H]1O (stereo partly specified),> 100 µM
3,[N-]=[N+]=N[C@@H]1C(n2cc(I)c(=O)[nH]c2=O)[Se][C@H](CO)[C@H]1O (stereo partly specified),> 100 µM
4,Cc1cn(C2[Se][C@H](CO)[C@@H](O)[C@@H]2F)c(=O)[nH]c1=O (stereo partly specified),65.3 µM
5,O=c1[nH]c(=O)n(C2[Se][C@H](CO)[C@@H](O)[C@@H]2F)cc1F (stereo partly specified),51.1 µM
6,O=c1[nH]c(=O)n(C2[Se][C@H](CO)[C@@H](O)[C@@H]2F)cc1Br (stereo partly specified),> 100 µM
7,O=c1[nH]c(=O)n(C2[Se][C@H](CO)[C@@H](O)[C@@H]2F)cc1I (stereo partly specified),> 100 µM
8,O=c1ccn(C2[Se][C@H](CO)[C@@H](O)[C@@H]2O)c(=O)[nH]1 (stereo partly specified),> 100 µM
9,Cc1cn(C2[Se][C@H](CO)[C@@H](O)[C@@H]2O)c(=O)[nH]c1=O (stereo partly specified),> 100 µM
10,O=c1[nH]c(=O)n(C2[Se][C@H](CO)[C@@H](O)[C@@H]2O)cc1F (stereo partly specified),67.4 µM
11,O=c1[nH]c(=O)n(C2[Se][C@H](CO)[C@@H](O)[C@@H]2O)cc1Cl (stereo partly specified),> 100 µM

# Test system: HCT-116
# Assay: Cytotoxicity against human HCT116 cells by SRB assay
# Type: functional, cell-based
# Conditions: not given
# Outline: as §1
row,Compound,IC50
1,[N-]=[N+]=N[C@@H]1C(n2ccc(=O)[nH]c2=O)[Se][C@H](CO)[C@H]1O (stereo partly specified),> 100 µM
2,[N-]=[N+]=N[C@@H]1C(n2cc(Cl)c(=O)[nH]c2=O)[Se][C@H](CO)[C@H]1O (stereo partly specified),> 100 µM
3,[N-]=[N+]=N[C@@H]1C(n2cc(I)c(=O)[nH]c2=O)[Se][C@H](CO)[C@H]1O (stereo partly specified),> 100 µM
4,Cc1cn(C2[Se][C@H](CO)[C@@H](O)[C@@H]2F)c(=O)[nH]c1=O (stereo partly specified),85.2 µM
5,O=c1[nH]c(=O)n(C2[Se][C@H](CO)[C@@H](O)[C@@H]2F)cc1F (stereo partly specified),40.1 µM
6,O=c1[nH]c(=O)n(C2[Se][C@H](CO)[C@@H](O)[C@@H]2F)cc1Br (stereo partly specified),> 100 µM
7,O=c1[nH]c(=O)n(C2[Se][C@H](CO)[C@@H](O)[C@@H]2F)cc1I (stereo partly specified),> 100 µM
8,O=c1ccn(C2[Se][C@H](CO)[C@@H](O)[C@@H]2O)c(=O)[nH]1 (stereo partly specified),> 100 µM
9,Cc1cn(C2[Se][C@H](CO)[C@@H](O)[C@@H]2O)c(=O)[nH]c1=O (stereo partly specified),> 100 µM
10,O=c1[nH]c(=O)n(C2[Se][C@H](CO)[C@@H](O)[C@@H]2O)cc1F (stereo partly specified),56.8 µM
11,O=c1[nH]c(=O)n(C2[Se][C@H](CO)[C@@H](O)[C@@H]2O)cc1Cl (stereo partly specified),> 100 µM

# Test system: A549
# Assay: Cytotoxicity against human A549 cells by SRB assay
# Type: functional, cell-based
# Conditions: not given
# Outline: as §1
row,Compound,IC50
1,[N-]=[N+]=N[C@@H]1C(n2ccc(=O)[nH]c2=O)[Se][C@H](CO)[C@H]1O (stereo partly specified),> 100 µM
2,[N-]=[N+]=N[C@@H]1C(n2cc(Cl)c(=O)[nH]c2=O)[Se][C@H](CO)[C@H]1O (stereo partly specified),> 100 µM
3,[N-]=[N+]=N[C@@H]1C(n2cc(I)c(=O)[nH]c2=O)[Se][C@H](CO)[C@H]1O (stereo partly specified),> 100 µM
4,Cc1cn(C2[Se][C@H](CO)[C@@H](O)[C@@H]2F)c(=O)[nH]c1=O (stereo partly specified),76.4 µM
5,O=c1[nH]c(=O)n(C2[Se][C@H](CO)[C@@H](O)[C@@H]2F)cc1F (stereo partly specified),54.2 µM
6,O=c1[nH]c(=O)n(C2[Se][C@H](CO)[C@@H](O)[C@@H]2F)cc1Br (stereo partly specified),> 100 µM
7,O=c1[nH]c(=O)n(C2[Se][C@H](CO)[C@@H](O)[C@@H]2F)cc1I (stereo partly specified),> 100 µM
8,O=c1ccn(C2[Se][C@H](CO)[C@@H](O)[C@@H]2O)c(=O)[nH]1 (stereo partly specified),> 100 µM
9,Cc1cn(C2[Se][C@H](CO)[C@@H](O)[C@@H]2O)c(=O)[nH]c1=O (stereo partly specified),> 100 µM
10,O=c1[nH]c(=O)n(C2[Se][C@H](CO)[C@@H](O)[C@@H]2O)cc1F (stereo partly specified),55.2 µM
11,O=c1[nH]c(=O)n(C2[Se][C@H](CO)[C@@H](O)[C@@H]2O)cc1Cl (stereo partly specified),> 100 µM
